Experimental data as given in ChEMBL document CHEMBL5712918, “Targeting methyltransferase PRMT5 retards the carcinogenesis and metastasis of HNSCC via epigenetically inhibiting Twist1 transcription” (Neoplasia, 2020).
Calls of active or inactive are those of the source. The rule behind the calls is not given here.

Legend:
[1] = target: Protein arginine N-methyltransferase 5 (Homo sapiens) (UniProt O14744); assay: Inhibition of PRMT5 in human SCC-25 cells assessed as reduction in WDR5 occupancy in Twist1 promoter region at 10 uM incubated for 4 days by Chip-qPCR analysis; type: cell-based; conditions: time 4.0 day
Outline: (§1)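 SCC25 cells exposed to inhibitor at 10 μM for 4 days. ChIP used a commercial kit with anti-WDR5 or anti-Set1 (1:50), and binding at the Twist1 promoter was quantified by qPCR. Mean ± SD of three independent experiments, Student's t test.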

[2] = target: Protein arginine N-methyltransferase 5 (Homo sapiens) (UniProt O14744); assay: Inhibition of PRMT5 in human SCC-25 cells assessed as increase in E-cadherin protein expression level at 10 uM incubated for 4 days by western blot analysis; conditions: time 4.0 day
[3] = target: Protein arginine N-methyltransferase 5 (Homo sapiens) (UniProt O14744); assay: Inhibition of PRMT5 in human SCC-25 cells assessed as reduction in H3R2me2 protein expression at 10 uM incubated for 4 days by western blot analysis; type: cell-based; conditions: time 4.0 day
[4] = target: Protein arginine N-methyltransferase 5 (Homo sapiens) (UniProt O14744); assay: Inhibition of PRMT5 in human SCC-25 cells assessed as reduction in H4R3me2 protein expression at 10 uM incubated for 4 days by western blot analysis; type: cell-based; conditions: time 4.0 day
Rattus norvegicus [5] = assay: Antitumor activity against 4-Nitroquinoline-1-Oxide induced cancer Sprague-Dawley rat carcinogenic model assessed as normal area of tongue tissue at 30 mg/kg, iv administered on week 12 and measured on week 22 (reference value: 6.7%); type: functional; conditions: time 10 weeks
[6] = target: Protein arginine N-methyltransferase 5 (Homo sapiens) (UniProt O14744); assay: Inhibition of PRMT5 in human HSC-6 cells assessed as reduction in set1 occupancy in Twist1 promoter region at 10 uM incubated for 4 days by Chip-qPCR analysis; type: cell-based; conditions: time 4.0 day
Outline: (§2)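 ChIP-qPCR at the Twist1 promoter after 4 days at 10 μM in HSC6 or SCC25 cells. Antibody ratios: H3R2me2s 1:100, H4R3me2s 1:100, WDR5 1:50, Set1 1:50; ChIP assay kit protocol. Mean ± SD of three independent experiments, Student's t test.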

[7] = target: Protein arginine N-methyltransferase 5 (Homo sapiens) (UniProt O14744); assay: Inhibition of PRMT5 in human SCC-25 cells assessed as reduction in Twist1 mRNA expression at 10 uM incubated for 4 days by RT-qPCR analysis; type: cell-based; conditions: time 4.0 day
Outline: (§3)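 HSC6 or SCC25 cells exposed to 10 μM for 4 days. Twist1 mRNA measured by quantitative RT-PCR. Mean ± SD of three independent experiments, Student's t test.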

[8] = target: Protein arginine N-methyltransferase 5 (Homo sapiens) (UniProt O14744); assay: Inhibition of PRMT5 in human SCC-25 cells assessed as reduction in set1 occupancy in Twist1 promoter region at 10 uM incubated for 4 days by Chip-qPCR analysis; type: cell-based; conditions: time 4.0 day; outline: as §1
SCC-25 [9] = assay: Anti-invasive activity against human SCC-25 cells assessed as reduction in cell invasion at 10 uM for 4 days by transwell assay; type: functional, cell-based; conditions: time 4.0 day
Outline: (§4)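 Transwell migration and invasion with 8-μm pore inserts. HSC6 or SCC25 cells, including lines stably overexpressing Flag-Twist1, treated at 10 μM for 4 days. Mean ± SD of three independent experiments, one-way ANOVA.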

[10] = target: Protein arginine N-methyltransferase 5 (Homo sapiens) (UniProt O14744); assay: Inhibition of PRMT5 in human HSC-6 cells assessed as reduction in WDR5 occupancy in Twist1 promoter region at 10 uM incubated for 4 days by Chip-qPCR analysis; type: cell-based; conditions: time 4.0 day; outline: as §2
[11] = Toxicity in BALB/c nude mouse xenografted with human tongue squamous carcinoma cells assessed as effect on liver morphology at 30 mg/kg; type: organism-based; conditions: in vivo
[12] = target: Protein arginine N-methyltransferase 5 (Homo sapiens) (UniProt O14744); assay: Inhibition of PRMT5 in human SCC-25 cells over expressing Twist1 assessed as increase in N-cadherin protein level at 10 uM incubated for 4 days by immunoblot analysis; type: cell-based; conditions: time 4.0 day
Outline: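 SCC25 cells stably overexpressing Flag-tagged Twist1 were treated with or without 10 μM inhibitor for 4 days, then immunoblotted for Twist1, N-cadherin and E-cadherin.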

[13] = target: Protein arginine N-methyltransferase 5 (Homo sapiens) (UniProt O14744); assay: Inhibition of PRMT5 in human HSC-6 cells assessed as reduction in H3R8me2 protein expression at 10 uM incubated for 4 days by western blot analysis; type: cell-based; conditions: time 4.0 day
SCC-25 [14] = assay: Antimigratory activity against human SCC-25 cells assessed as reduction in cell migration at 10 uM for 4 days by transwell assay; type: functional, cell-based; conditions: time 4.0 day; outline: as §4
SCC-25 [15] = assay: Antiproliferative activity against human SCC-25 cells assessed as reduction in colony formation at 0.5 to 5 uM after 10 to 14 days […]; type: functional, cell-based; conditions: dose 0.5-5 µM, time 10-14 day
Outline: (§5)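 Colony formation: cells dispersed to single cells and seeded at 500 cells/well in 6-well plates. Grown 10–14 days until macroscopic clones appeared, then formaldehyde-fixed and crystal violet-stained. Clone formation rate from clones counted by eye.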

[16] = test system: Squamous carcinoma cell line; assay: Antitumor activity against human squamous carcinoma cells in BALB/c nude PDX xenograft mouse assessed as tumor volume at 30 mg/kg; type: functional, organism-based
Outline: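 PDX: tongue squamous carcinoma tissue minced into 1∼2 mm3 pieces and passaged in BALB/c nude mice. P2 tissue implanted subcutaneously into 4-week-old mice, randomised at 50 mm3 tumour size to control or 30 mg/kg (n = 6 each). Volume change followed, and Ki-67 IHC quantified. Mean ± SD, Student's t test.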

[17] = target: Protein arginine N-methyltransferase 5 (Homo sapiens) (UniProt O14744); assay: Inhibition of PRMT5 in human HSC-6 cells assessed as reduction in Twist1 protein expression at 10 uM incubated for 4 days by western blot analysis; type: cell-based; conditions: time 4.0 day
Outline: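 HSC6 or SCC25 cells treated with 10 μM for 4 days. E-cadherin, N-cadherin and Twist1 proteins detected by immunoblot.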

[18] = target: Protein arginine N-methyltransferase 5 (Homo sapiens) (UniProt O14744); assay: Inhibition of PRMT5 in human HSC-6 cells assessed as reduction in H3R2me2 enrichment in Twist1 promoter region at 10 uM incubated for 4 days by Chip-qPCR analysis; type: cell-based; conditions: time 4.0 day; outline: as §2
HSC-6 [19] = assay: Antiproliferative activity against human HSC-6 cells assessed as reduction in colony formation at 0.5 to 5 uM after 10 to 14 days […]; type: functional, cell-based; conditions: dose 0.5-5 µM, time 10-14 day; outline: as §5
SCC-25 [20] = assay: Antiproliferative activity against human SCC-25 cells assessed as reduction in cell vaibility at 1 to 10 uM by CCK-8 assay; type: functional, cell-based; conditions: dose 1-10 µM
Outline: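 Proliferation of HSC6 and SCC25 cells read by CCK-8 conversion. Mean ± SD of three independent experiments, Student's t test.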

[21] = target: Protein arginine N-methyltransferase 5 (Homo sapiens) (UniProt O14744); assay: Inhibition of PRMT5 in human SCC-25 cells assessed as reduction in H3R2me2 enrichment in Twist1 promoter region at 10 uM incubated for 4 days by Chip-qPCR analysis; type: cell-based; conditions: time 4.0 day; outline: as §2
SCC-25 [22] = assay: Antimigratory activity against human SCC-25 cells assessed as reduction in cell invasion after 48 hrs incubated for 48 hrs by transwell assay; type: functional, cell-based
HSC-6 [23] = assay: Antitumor activity against human HSC-6 cells xenografted in BALB/c nude mouse assessed as reduction in tumor volume at 15 to 30 mg/kg; conditions: dose 15-30 mg/kg
[24] = Toxicity in BALB/c nude mouse xenografted with human squamous carcinoma cells assessed as effect on body weight at 30 mg/kg; type: organism-based; conditions: in vivo
Rattus norvegicus [25] = assay: Antitumor activity against 4-Nitroquinoline-1-Oxide induced cancer Sprague-Dawley rat carcinogenic model assessed as reduction in lesion area of tongue tissue at 30 mg/kg, iv administered on week 12 and measured on week 22; type: functional, organism-based; conditions: time 10.0 weeks
[26] = target: Protein arginine N-methyltransferase 5 (Homo sapiens) (UniProt O14744); assay: Inhibition of PRMT5 in human HSC-6 cells assessed as reduction in Twist1 mRNA expression at 10 uM incubated for 4 days by RT-qPCR analysis; type: cell-based; conditions: time 4.0 day; outline: as §3

Chain of Protein arginine N-methyltransferase 5 (Homo sapiens) (O14744 whole entry): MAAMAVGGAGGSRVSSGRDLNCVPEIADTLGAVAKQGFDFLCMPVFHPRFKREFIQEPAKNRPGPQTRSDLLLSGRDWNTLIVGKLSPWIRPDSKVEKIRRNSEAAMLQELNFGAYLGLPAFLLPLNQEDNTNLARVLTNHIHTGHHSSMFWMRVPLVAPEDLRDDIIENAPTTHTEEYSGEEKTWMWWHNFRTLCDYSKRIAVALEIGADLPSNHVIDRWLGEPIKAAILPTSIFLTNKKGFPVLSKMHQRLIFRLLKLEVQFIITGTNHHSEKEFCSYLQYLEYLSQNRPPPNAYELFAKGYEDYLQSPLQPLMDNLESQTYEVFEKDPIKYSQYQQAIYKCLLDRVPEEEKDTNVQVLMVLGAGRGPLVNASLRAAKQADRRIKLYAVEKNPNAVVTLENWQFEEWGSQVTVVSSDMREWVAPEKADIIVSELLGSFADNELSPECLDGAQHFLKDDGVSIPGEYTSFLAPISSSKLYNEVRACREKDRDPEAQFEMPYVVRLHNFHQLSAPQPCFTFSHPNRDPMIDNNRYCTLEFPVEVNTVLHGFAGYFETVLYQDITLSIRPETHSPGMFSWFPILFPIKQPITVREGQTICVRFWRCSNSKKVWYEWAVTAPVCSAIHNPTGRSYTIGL

O=C(NC[C@H](O)CN1CCc2ccccc2C1)c1cc(NC2COC2)ncn1
inhibition [1]: Active | inhibition [2]: Active | inhibition [3]: Active | inhibition [4]: Active | Activity (Rattus norvegicus [5]): 38.5% | inhibition [6]: Active | inhibition [7]: Active | inhibition [8]: Active | Activity (SCC-25 [9]): Active | inhibition [10]: Active | Activity [11]: Non-Toxic | inhibition [12]: inactive | inhibition [13]: Active | Activity (SCC-25 [14]): Active | Activity (SCC-25 [15]): Active | Activity [16]: Active | inhibition [17]: Active | inhibition [18]: Active | Activity (HSC-6 [19]): Active | Activity (SCC-25 [20]): Active | inhibition [21]: Active | Activity (SCC-25 [22]): Active | Activity (HSC-6 [23]): Active | Activity [24]: Non-Toxic | Activity (Rattus norvegicus [25]): Active | inhibition [26]: Active
